Measurements reported in ChEMBL document CHEMBL1134499, “Structure-activity relationships of 1,4-dihydro-(1H,4H)-quinoxaline-2,3-diones as N-methyl-D-aspartate (glycine site) receptor antagonists. 1. Heterocyclic substituted 5-alkyl derivatives” (J Med Chem, 2001).
Values after ≈ are worked out from the molar mass of the structure shown.

Experiments:
Mus musculus [1] = experiment: Ability to prevent NMDA-induced hyperlocomotion in the mouse following iv administration of 30 mg/kg dose; 10/10; format: functional
Mus musculus [2] = experiment: Ability to prevent NMDA-induced hyperlocomotion in the mouse following iv administration of 10 mg/kg dose; 5/10; format: functional
Glutamate NMDA receptor = experiment: Binding affinity at glycine binding site of NMDA receptor in rat cortical membranes by [3H]L-689,560 displacement.; format: cell membranes, Membrane
Rattus norvegicus = organism: Rattus norvegicus; experiment: Inhibition of NMDA-induced depolarizations in rat cortical wedges.; format: functional
[3] = Solubility in 0.1 M aqueous D-arginine at pH 9
Mus musculus [4] = experiment: Ability to prevent NMDA-induced hyperlocomotion in the mouse following iv administration of 20 mg/kg dose; 0/9; format: functional
[5] = Solubility in 0.1 m aqueous D-arginine at pH 9; format: physicochemical
Mus musculus [6] = experiment: Ability to prevent NMDA-induced hyperlocomotion in the mouse following iv administration of 20 mg/kg dose; 0/6; format: functional
[7] = Solubility in water at pH 4-5; format: physicochemical
Mus musculus [8] = experiment: Ability to prevent NMDA-induced hyperlocomotion in the mouse following iv administration of 20 mg/kg dose; 1/9; format: functional
Mus musculus [9] = experiment: Ability to prevent NMDA-induced hyperlocomotion in the mouse following iv administration of 20 mg/kg dose; 6/9; format: functional
Procedure, shortened: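 CD1 mice (25-30 g) received NMDA 300 mg/kg sc. Test compound was given iv via a tail vein 15 min before NMDA, dissolved in buffered saline (pH 7-9) or 0.1 M aqueous D-arginine; saline-dosed controls; usually 9-10 mice per dose. Time to onset and duration of hyperlocomotion recorded up to 15 min. Score = number of animals reaching 15 min post-NMDA.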

Mus musculus [10] = experiment: Ability to prevent NMDA-induced hyperlocomotion in the mouse following iv administration of 3 mg/kg dose; 0/9; format: functional
Mus musculus [11] = experiment: Ability to prevent NMDA-induced hyperlocomotion in the mouse following iv administration of 30 mg/kg dose; 5/9; format: functional
Mus musculus [12] = experiment: Ability to prevent NMDA-induced hyperlocomotion in the mouse following iv administration of 10 mg/kg dose; 2/9; format: functional
Mus musculus [13] = experiment: Ability to prevent NMDA-induced hyperlocomotion in the mouse following iv administration of 15 mg/kg dose; 3/10; format: functional
Mus musculus [14] = experiment: Ability to prevent NMDA-induced hyperlocomotion in the mouse following iv administration of 3 mg/kg dose; 3/10; format: functional

SMILES	IC50 (Glutamate NMDA receptor) [nM]	EC50 (Rattus norvegicus) [nM]	also measured
C[C@@H]1CN(O)C(=O)[C@@H]1N	1200	16000	No. protected/ No.dosed (Mus musculus [1]): 10; No. protected/ No.dosed (Mus musculus [2]): 5
CCC(c1c(Cl)c(Cl)cc2nc(O)c(O)nc12)n1ccnc1 (stereo unspecified)	3.1	90	No. protected/ No.dosed (Mus musculus [4]): 0
CCC(c1c(Cl)c(Cl)cc2nc(O)c(O)nc12)n1ccnn1 (stereo unspecified)	0.75	290	solubility [5]: < 1000 µg/mL; No. protected/ No.dosed (Mus musculus [6]): 0
CCC(c1c(Cl)c(Cl)cc2nc(O)c(O)nc12)n1cnnc1 (stereo unspecified)	2.6	90	solubility [5]: > 5000 µg/mL; No. protected/ No.dosed (Mus musculus [9]): 6; No. protected/ No.dosed (Mus musculus [10]): 0; No. protected/ No.dosed (Mus musculus [11]): 5; No. protected/ No.dosed (Mus musculus [12]): 2
CCCn1cnc(Cc2c(Cl)c(Cl)cc3nc(O)c(O)nc23)c1	4.4	350	solubility [7]: > 10000 µg/mL; No. protected/ No.dosed (Mus musculus [9]): 6
CCC(c1c(Cl)c(Cl)cc2nc(O)c(O)nc12)n1cncn1 (stereo unspecified)	4	420	solubility [5]: ~1000 µg/mL (≈ 2940 µM)
Oc1nc2cc(Cl)c(Cl)cc2nc1O [2,3-DIHYDROXY-6,7-DICHLOROQUINOXALINE]	2000	–	–
O=c1[nH]c2cc(Cl)c(Cl)c([N+](=O)[O-])c2[nH]c1=O [LICOSTINEL]	1.4	1100	No. protected/ No.dosed (Mus musculus [13]): 3; No. protected/ No.dosed (Mus musculus [14]): 3; No. protected/ No.dosed (Mus musculus [2]): 5

Continued, in another order:

IC50 (Glutamate NMDA receptor) [nM]	EC50 (Rattus norvegicus) [nM]	SMILES	also measured
190	–	Cc1ncnn1Cc1c(Cl)c(Cl)cc2nc(O)c(O)nc12	–
5	–	Oc1nc2cc(Cl)c(Cl)c(Cn3cccn3)c2nc1O	solubility [3]: < 10 µg/mL
7.6	88	CN1CCN(Cc2cn(Cc3c(Cl)c(Cl)cc4nc(O)c(O)nc34)nn2)CC1	solubility [7]: > 10000 µg/mL; No. protected/ No.dosed (Mus musculus [8]): 1
23	1300	Oc1nc2cc(Cl)c(Cl)c(Cn3ccnc3)c2nc1O	–
109	–	Cc1nccn1Cc1c(Cl)c(Cl)cc2nc(O)c(O)nc12	–
81	1090	Oc1nc2cc(Cl)c(Cl)c(Cn3cnnc3)c2nc1O	–
24	640	Cc1ncn(Cc2c(Cl)c(Cl)cc3nc(O)c(O)nc23)n1	–
78	–	Cn1nnc(Cc2c(Cl)c(Cl)cc3nc(O)c(O)nc23)n1	–
30	4100	Oc1nc2cc(Cl)c(Cl)c(Cc3ccccn3)c2nc1O	solubility [7]: < 1000 µg/mL
1	350	Oc1nc2cc(Cl)c(Cl)c(Cn3ccnn3)c2nc1O	–
25	–	Oc1nc2cc(Cl)c(Cl)c(Cn3cncn3)c2nc1O	solubility [3]: < 10 µg/mL
6	150	CCN(CC)Cc1cn(Cc2c(Cl)c(Cl)cc3nc(O)c(O)nc23)nn1	No. protected/ No.dosed (Mus musculus [4]): 0
